The source made the active and inactive calls.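 Rule for the calls, unless noted: active = viability at or under a set limit in both replicates, limit being median viability minus 3 SD (cut at about 48% in these data, passing the limit was not always enough); inconclusive = at or under the limit in just one replicate; inactive = at or above the limit in both replicates.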 Square brackets hold non-standard residues; d marks the D form. Peptide text beside a SMILES is read from it. * marks the point of attachment. ξ: configuration not given here. Cbz = O=C(OCc1ccccc1)*; ξK = NCCCCC(N)C(=O)O
Assays:
[1] = reducers of endogenous Her2 protein level, primary screen, SKBR3 breast tumor cells, AlphaScreen, ATP viability (AID 461;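 active = Her2 level under about 52% in both replicate screens, with viability over 70% of control, limit read from the data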;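 for Her2 level: lower value means less Her2 protein in the cells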;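 for viability: percent of carrier control wells set as 100% viability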); details: 18-24 h, measured here: SKBR3 viability, ATP luminescence, at 10 µM
[2] = biological target: Receptor tyrosine-protein kinase erbB-2 (Homo sapiens) (UniProt P04626); test: as above; details: 18-24 h, at 10 µM, stronger effect = lower value
[3] = SK-BR-3 cell growth inhibitors, pilot screen, 24 h, human (AID 572;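 active = viability at or below 10% of carrier control in both of two separate runs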;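 note: compound exposure lasted between 18 and 24 h rather than exactly 24 h; 100% = carrier-treated control wells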); details: SK-BR-3 viability, CellTiter-Glo luminescence, at 10 µM, stronger effect = lower value
[4] = HUVEC growth inhibition – cell-based, human, primary screen (AID 575;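 active = viability at or below 30% in both replicate assays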;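 note: 100% = median of untreated cell wells with 0.1% DMSO on each plate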); details: HUVEC proliferation, CellTiter-Glo luminescence, 72 h; at 10 µM; stronger effect = lower value
How it was run: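 Timing: 72 h treatment at 37 °C; material: HUVEC primary cells; technique: CellTiter-Glo luminescence measuring cellular ATP; controls: vehicle and MePR control wells; measure: percent of median DMSO-control luminescence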

[5] = growth inhibitors of H69AR lung tumor, primary screen, human, duplicate replicates (AID 580); details: H69AR lung tumor cells viability, ATP luminescence, 72 h; at 10 µM; stronger effect = lower value;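 note: 100% = mean luminescence of untreated wells and 0% = no signal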
[6] = reversal of MRP1-mediated doxorubicin resistance, pilot screen, H69AR cells, doxorubicin co-treatment (AID 601;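 active = viability loss from added drug above about 55%, and viability with drug at most 40%, in both replicates, limit read from the data, passing the limit was not always enough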); details: CellTiter-Glo, 72 h, at 10 µM; for differential viability (reversal): stronger effect = higher value
[7] = 384-well plate pilot, post-Golgi transport modulator project, inhibition of yeast transport mutant growth (AID 636; in the data active = inhibition above about 31%); details: absorbance 615 nm, about 18 h, stronger effect = higher value
[8] = growth suppression of yeast trafficking mutant, preliminary HTS, modulators of trafficking downstream of Golgi apparatus project, 1536-format plate, OD 615 nm (AID 637; in the data active = inhibition above about 30%); details: yeast transport mutant growth, absorbance 615 nm, 18 h; stronger effect = higher value
[9] = H69AR cells + 2 uM doxorubicin, measured here: viability with 2 uM doxorubicin, stronger effect = lower value
[10] = H69AR cells, compound alone cytotoxicity

Receptor tyrosine-protein kinase erbB-2 (Homo sapiens), sequence (P04626 whole entry, looked up): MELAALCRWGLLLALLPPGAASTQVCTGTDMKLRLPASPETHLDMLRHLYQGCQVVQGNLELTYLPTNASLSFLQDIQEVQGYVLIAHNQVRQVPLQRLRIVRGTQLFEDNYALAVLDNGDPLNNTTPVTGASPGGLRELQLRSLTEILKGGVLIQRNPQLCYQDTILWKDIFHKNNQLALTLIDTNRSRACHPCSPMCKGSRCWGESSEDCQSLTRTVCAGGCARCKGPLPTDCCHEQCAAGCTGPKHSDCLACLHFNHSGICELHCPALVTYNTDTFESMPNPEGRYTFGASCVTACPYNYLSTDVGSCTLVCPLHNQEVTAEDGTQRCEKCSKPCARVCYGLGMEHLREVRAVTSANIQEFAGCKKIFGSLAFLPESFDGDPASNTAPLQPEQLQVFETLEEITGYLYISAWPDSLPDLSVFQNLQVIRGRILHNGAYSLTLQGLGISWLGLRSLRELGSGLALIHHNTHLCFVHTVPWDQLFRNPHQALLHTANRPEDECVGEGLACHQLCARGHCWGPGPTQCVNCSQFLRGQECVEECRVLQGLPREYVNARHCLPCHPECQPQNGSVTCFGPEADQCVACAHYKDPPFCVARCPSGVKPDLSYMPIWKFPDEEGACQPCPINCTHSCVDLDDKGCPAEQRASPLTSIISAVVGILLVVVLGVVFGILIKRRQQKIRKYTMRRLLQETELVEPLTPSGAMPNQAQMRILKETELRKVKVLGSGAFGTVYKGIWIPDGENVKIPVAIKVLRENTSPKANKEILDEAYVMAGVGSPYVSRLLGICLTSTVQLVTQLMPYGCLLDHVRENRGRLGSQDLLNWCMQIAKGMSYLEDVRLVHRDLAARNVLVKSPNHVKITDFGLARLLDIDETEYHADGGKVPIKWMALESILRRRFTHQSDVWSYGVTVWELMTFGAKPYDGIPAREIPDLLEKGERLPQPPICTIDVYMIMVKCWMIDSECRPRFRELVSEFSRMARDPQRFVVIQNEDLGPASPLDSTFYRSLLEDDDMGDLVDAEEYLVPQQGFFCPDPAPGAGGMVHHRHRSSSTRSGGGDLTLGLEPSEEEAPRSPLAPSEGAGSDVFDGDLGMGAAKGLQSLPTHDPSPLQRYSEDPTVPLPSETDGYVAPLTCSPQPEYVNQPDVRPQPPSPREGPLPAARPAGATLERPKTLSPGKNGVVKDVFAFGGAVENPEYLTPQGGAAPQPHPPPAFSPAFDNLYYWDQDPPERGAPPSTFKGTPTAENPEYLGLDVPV

For COC(=O)c1c(N)nc(C)n1-c1ccc(OC)cc1, the viability [1] was 86.5%, the Her2 level [2] was 91% (inactive) and the viability [3] was 86.5% (inactive). The viability [4] was 95.9% (inactive), the viability [5] was 96.1% (inactive) and the differential viability (reversal) ([6]; H69AR cells + 2 uM doxorubicin) was 4.61% (inactive). The viability [6, 9] was 91.5%, the viability [6, 10] was 96.1% and the inhibition [7] was -3.33% (inactive). The inhibition [8] was -3.77% (inactive).

For COC(=O)C(CCCCNC(=O)OCc1ccccc1)NC(=O)CN (stereo not given) (H-Gly-[ξK](Cbz)-OMe), the viability [1] was 109%, the Her2 level [2] was 92.5% (inactive) and the viability [3] was 109% (inactive). The viability [4] was 96.6% (inactive), the viability [5] was 100% (inactive) and the differential viability (reversal) ([6]; H69AR cells + 2 uM doxorubicin) was 4.78% (inactive). The viability [6, 9] was 95.5%, the viability [6, 10] was 100% and the inhibition [7] was -2.6% (inactive). The inhibition [8] was -0.79% (inactive).

In the case of Cc1cc(=O)n(C)c(=O)n1CCCCCN1CCCC1, the viability [1] is reported as 96.5%, the Her2 level [2] is reported as 80% (inactive) and the viability [3] is reported as 96.5% (inactive). For the same compound, the viability [4] was 100% (inactive), the viability [5] was 99.8% (inactive) and the differential viability (reversal) ([6]; H69AR cells + 2 uM doxorubicin) was 14.7% (inactive). For the same compound, the viability [6, 9] was 85.2%, the viability [6, 10] was 99.8% and the inhibition [7] was -1.2% (inactive). For the same compound, the inhibition [8] was 0.48% (inactive).

With O=C(c1ccc(Cl)cc1)C1CCN(C(=O)NC2CCCCC2)CC1 the viability [1] was 92%, the Her2 level [2] was 92% (inactive) and the viability [3] was 92% (inactive). For the same compound, the viability [4] was 101% (inactive), the viability [5] was 101% (inactive) and the differential viability (reversal) ([6]; H69AR cells + 2 uM doxorubicin) was 14% (inactive). For the same compound, the viability [6, 9] was 87%, the viability [6, 10] was 101% and the inhibition [7] was -4.8% (inactive). For the same compound, the inhibition [8] was -7.26% (inactive).

In the case of Cc1ccc(-c2noc(C3CCCN(C(=O)c4ccc(F)cc4F)C3)n2)cc1 (stereo not given), the viability [1] is reported as 99%, the Her2 level [2] is reported as 94% (inactive) and the viability [3] is reported as 99% (inactive). For the same compound, the viability [4] was 87.4% (inactive), the viability [5] was 90% (inactive) and the differential viability (reversal) ([6]; H69AR cells + 2 uM doxorubicin) was 1.88% (inactive). The viability [6, 9] was 88.1%, the viability [6, 10] was 90% and the inhibition [7] was -2.16% (inactive). The inhibition [8] was -9% (inactive).

In the case of COc1ccccc1Nc1nc(N)nc(CN2CCN(c3ccccc3F)CC2)n1, the viability [1] is reported as 96%, the Her2 level [2] is reported as 120% (inactive) and the viability [3] is reported as 96% (inactive). For the same compound, the viability [4] was 98.9% (inactive), the viability [5] was 81.3% (inactive) and the differential viability (reversal) ([6]; H69AR cells + 2 uM doxorubicin) was -8.69% (inactive). For the same compound, the viability [6, 9] was 90%, the viability [6, 10] was 81.3% and the inhibition [7] was 1.71% (inactive). The inhibition [8] was 11.5% (inactive).

For CC(=O)Nc1ccc(S(=O)(=O)NCC2CCC(C(=O)NCCCN3CCCC3=O)CC2)cc1 (stereo not given), the viability [1] was 107%, the Her2 level [2] was 91.5% (inactive) and the viability [3] was 107% (inactive). The viability [4] was 92.4% (inactive), the viability [5] was 94.3% (inactive) and the differential viability (reversal) ([6]; H69AR cells + 2 uM doxorubicin) was 6.51% (inactive). The viability [6, 9] was 87.8%, the viability [6, 10] was 94.3% and the inhibition [7] was -4.13% (inactive). The inhibition [8] was 1.45% (inactive).

For CCOc1ccc(N2CC(C(=O)Nc3cccc(C)c3C)CC2=O)cc1 (stereo not given), the viability [1] was 118%, the Her2 level [2] was 110% (inactive) and the viability [3] was 118% (inactive). For the same compound, the viability [4] was 111% (inactive), the viability [5] was 108% (inactive) and the differential viability (reversal) ([6]; H69AR cells + 2 uM doxorubicin) was 12.1% (inactive). For the same compound, the viability [6, 9] was 95.9%, the viability [6, 10] was 108% and the inhibition [7] was -3.47% (inactive). The inhibition [8] was -4.43% (inactive).

For Cc1ccc2cc(CN(CC3CCCO3)S(=O)(=O)c3ccc4c(c3)OCCO4)c(=O)[nH]c2c1C (stereo not given), the viability [1] was 86.5%, the Her2 level [2] was 80% (inactive) and the viability [3] was 86.5% (inactive). For the same compound, the viability [4] was 84.1% (inactive), the viability [5] was 86.1% (inactive) and the differential viability (reversal) ([6]; H69AR cells + 2 uM doxorubicin) was 3.25% (inactive). The viability [6, 9] was 82.9%, the viability [6, 10] was 86.1% and the inhibition [7] was -5.07% (inactive). The inhibition [8] was -6.03% (inactive).

In the case of Cc1cc(C)n(-c2ccc(C(=O)Nc3ccc4c(c3)OCCO4)cc2)n1, the viability [1] is reported as 93%, the Her2 level [2] is reported as 77.5% (inactive) and the viability [3] is reported as 93% (inactive). The viability [4] was 62.2% (inactive), the viability [5] was 89% (inactive) and the differential viability (reversal) ([6]; H69AR cells + 2 uM doxorubicin) was -6.18% (inactive). The viability [6, 9] was 95.2%, the viability [6, 10] was 89% and the inhibition [7] was 1.03% (inactive). The inhibition [8] was -2% (inactive).

In the case of Cc1oc2cc(O)ccc2c(=O)c1-c1cnn(-c2ccccc2)c1, the viability [1] is reported as 93.5%, the Her2 level [2] is reported as 90% (inactive) and the viability [3] is reported as 93.5% (inactive). The viability [4] was 85% (inactive), the viability [5] was 96.5% (inactive) and the differential viability (reversal) ([6]; H69AR cells + 2 uM doxorubicin) was -1.5% (inactive). The viability [6, 9] was 98%, the viability [6, 10] was 96.5% and the inhibition [7] was -5.13% (inactive). The inhibition [8] was 13.3% (inactive).

For Cc1ccc(NC(=O)C2CCCN2C(=O)Oc2ccccc2)cc1 (stereo not given), the viability [1] was 90.5%, the Her2 level [2] was 94.5% (inactive) and the viability [3] was 90.5% (inactive). The viability [4] was 107% (inactive), the viability [5] was 91.5% (inactive) and the differential viability (reversal) ([6]; H69AR cells + 2 uM doxorubicin) was -0.415% (inactive). For the same compound, the viability [6, 9] was 91.9%, the viability [6, 10] was 91.5% and the inhibition [7] was -6.4% (inactive). For the same compound, the inhibition [8] was -1.64% (inactive).

For Cc1cccc(N(CC(N)=O)S(C)(=O)=O)c1C, the viability [1] was 102%, the Her2 level [2] was 100% (inactive) and the viability [3] was 102% (inactive). For the same compound, the viability [4] was 107% (inactive), the viability [5] was 92% (inactive) and the differential viability (reversal) ([6]; H69AR cells + 2 uM doxorubicin) was 4.79% (inactive). For the same compound, the viability [6, 9] was 87.2%, the viability [6, 10] was 92% and the inhibition [7] was -2.76% (inactive). The inhibition [8] was 0.82% (inactive).

For Cn1cc(Br)c(C(=O)NC2CCCCC2)n1, the viability [1] was 102%, the Her2 level [2] was 112% (inactive) and the viability [3] was 102% (inactive). For the same compound, the viability [4] was 96.7% (inactive), the viability [5] was 94.3% (inactive) and the differential viability (reversal) ([6]; H69AR cells + 2 uM doxorubicin) was 3.45% (inactive). For the same compound, the viability [6, 9] was 90.9%, the viability [6, 10] was 94.3% and the inhibition [7] was 3.33% (inactive). For the same compound, the inhibition [8] was 0.79% (inactive).

In the case of Cc1ccc(C(=O)N2CCCC(c3nc4c(nnn4Cc4ccccc4)c(=O)[nH]3)C2)cc1 (stereo not given), the viability [1] is reported as 80.5%, the Her2 level [2] is reported as 105% (inactive) and the viability [3] is reported as 80.5% (inactive). For the same compound, the viability [4] was 110% (inactive), the viability [5] was 83.4% (inactive) and the differential viability (reversal) ([6]; H69AR cells + 2 uM doxorubicin) was 24.5% (inactive). The viability [6, 9] was 58.9%, the viability [6, 10] was 83.4% and the inhibition [7] was -3.08% (inactive). For the same compound, the inhibition [8] was 7.33% (inactive).

With Cc1cc(C(=O)N2CCN(c3ncccn3)CC2)cs1 the viability [1] was 90%, the Her2 level [2] was 94.5% (inactive) and the viability [3] was 90% (inactive). For the same compound, the viability [4] was 104% (inactive), the viability [5] was 102% (inactive) and the differential viability (reversal) ([6]; H69AR cells + 2 uM doxorubicin) was 11.2% (inactive). The viability [6, 9] was 90.8%, the viability [6, 10] was 102% and the inhibition [7] was -5.87% (inactive). For the same compound, the inhibition [8] was -1.15% (inactive).
